From PubChem BioAssay
Efflux pump inh = inhibitors of Candida efflux pumps in yeast, primary screen, S. cerevisiae, Nile Red, multiplex. inhibition, % at 10 µM. hit rate 0.44% among 330,000. S. cerevisiae Candida pump triplex;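 active means plate passing quality check with inhibition over a set limit, or well fluorescence over plate mean plus 4 SD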;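 further: Nile Red retained in pooled yeast measured as flow cytometry median fluorescence; 0% = buffer negative control and 100% = Enniatin B positive control; higher means more Nile Red kept so more efflux inhibition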
PolyA inh = polyadenylation inhibitors in yeast reporter cells, primary screen, luminescence, S. cerevisiae | hit rate 0.02% among 300,000 | S. cerevisiae SKY197-pL101 polyadenylation reporter, beta-gal luminescence; efflux-impaired pdr1/pdr3 knockout yeast; score 100 = 6 SD above DMSO | activity score, % at 12 µM;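 active means lowest replicate activity score at least 50, where 100 means six control SD above control mean; inconclusive means lowest score under 50 but half or more replicates reach 50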;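 further: yeast exposed to compound for 9 h at 30 °C; higher score means more reporter readthrough which indicates perturbed polyadenylation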
T cruzi inh = inhibitors of intracellular T. cruzi growth, primary screen, luminescence, NIH3T3 host cells; T. cruzi beta-gal in NIH3T3, 90 h; hit rate 1.4% among 300,000; AID 1885, 2009; inhibition, % (no concentration beside the values);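 active means mean inhibition across valid replicates above about 55%, limit read from the data; inconclusive means mean below that limit but half or more replicates reach it; inactive means mean below it, under half of replicates reach it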;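 further: signal also drops with host cell toxicity which is not excluded here; 0% = plate median of DMSO wells and 100% = zero luminescence signal; higher percent means less beta-gal luminescence so fewer parasites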
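Test system: β-gal T. cruzi (Tulahuen C4) inside NIH/3T3 cells / Quantity: 5,000 cells/well / Measured by: luminescence from GalScreen with 0.05% NP40, read after 60 min / Medium: DMEM plus 2% FBS / Measure: parasite load inhibition, % / Reagent: Tulahuen C4 trypomastigotes, 5000/well / Schedule: co-culture of at least 90 h after 3 h attachment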
AI-2 QS modul = Vibrio harveyi AI-2 quorum sensing modulators, primary screen, JMH597 strain, luminescence/OD600 ratio; Vibrio harveyi JMH597 AI-2 luminescence/OD600 ratio, 9 h; stronger effect = lower value; strain lacks LuxN and CqsS sensors; 0 = neutral-control median; hit rate 0.4% among 300,000; activity change, % at 7.5 µM; in the data active means activity change below about -75%, passing the limit was not always enough; inconclusive means no clear call, values can overlap the other calls;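 further: luminescence divided by OD600 gain over 9 h not by final OD600 alone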
HDAC3 inh = HDAC3 deacetylase inhibitors, primary screen, biochemical, fluorescence, cell-free homogeneous; Histone deacetylase 3 (Homo sapiens), O15379; recombinant HDAC3, fluorogenic peptide/trypsin coupled; inhibition, % at 8.3 µM; hit rate 0.15% among 320,000; AID 2718, 2010; in the data active means inhibition above about 26%, passing the limit was not always enough; inconclusive means no clear call, values can overlap the other calls
Target sequence (O15379 whole entry, looked up): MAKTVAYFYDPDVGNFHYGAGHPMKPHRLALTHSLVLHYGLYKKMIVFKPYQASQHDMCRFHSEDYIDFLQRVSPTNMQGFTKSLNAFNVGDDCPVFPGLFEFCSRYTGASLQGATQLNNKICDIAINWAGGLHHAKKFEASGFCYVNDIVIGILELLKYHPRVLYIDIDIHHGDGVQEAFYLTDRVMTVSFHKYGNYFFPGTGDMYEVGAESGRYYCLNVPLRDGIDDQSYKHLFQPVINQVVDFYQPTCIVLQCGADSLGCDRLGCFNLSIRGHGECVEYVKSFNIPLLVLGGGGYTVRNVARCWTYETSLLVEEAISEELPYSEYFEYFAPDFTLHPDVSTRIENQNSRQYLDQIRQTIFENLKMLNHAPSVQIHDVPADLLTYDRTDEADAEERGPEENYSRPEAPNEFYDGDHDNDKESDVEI
Numbers without * were called inactive; ? = inconclusive; . = not tested or not shown. An excerpt weighted towards active compounds, which were near 2.2% of everything screened.

SMILES	Efflux pump inh	PolyA inh	T cruzi inh	AI-2 QS modul	HDAC3 inh
COc1cc(C)c(N)cc1C(C)C	0.0	-1.5	67.4*	8.0	-2.2
CC1(C)CC(NNCCC#N)=CC(=[N+]2CCCC2)C1	0.0	-0.3	29.9	2.2	5.0
O=C(NNc1nc2cc3c(cc2s1)OCCO3)c1ccc(F)cc1	0.1	3.9	-4.5	-89.9*	-3.0
OCCC1CN(Cc2ccc(C(F)(F)F)cc2)CCN1Cc1ccccc1 (configuration not stated)	0.2	-10.1	10.2	7.3	4.8
COc1ccc(CC(=O)N/N=C\c2cc(Br)c(O)c(Br)c2)cc1	0.2	1.4	-5.2	5.4	-1.6
COc1ccc(OC)c(NC(=O)CSc2ccc3nnc(-c4cccnc4)n3n2)c1	0.1	1.2	4.1	19.9	-6.5
COc1ccc(Cl)cc1NC(=S)N(Cc1cccnc1)Cc1ccco1	-0.1	-2.9	66.2*	0.4	14.3
CCOC(=O)c1cnc2cc(F)c(F)cc2c1N1CCOCC1	0.2	-6.7	-2.7	15.7	6.2
CCOc1ccccc1NC(=O)NC(C)c1ccncc1 (configuration not stated)	0.0	13.8	-17.8	1.1	0.5
COc1ccc(CCC(=O)N2CCN(C3CCCCC3)CC2)cc1	-0.1	-2.4	62.0*	15.4	2.5
Cc1c(C(=O)Nc2ccc(-c3nnc4n3CCCCC4)cc2)oc2ccc(Br)cc12	0.2	13.2	60.8*	15.1	1.9
O=C(Oc1ccc(-n2cnnn2)cc1)c1ccco1	0.0	4.3	-22.1	11.4	35.6*
CS(=O)(=O)c1nc(-c2ccco2)cc(C(F)(F)F)n1	0.5	-70.5	54.9*	-62.6	2.8
Cc1cc(C(=O)CCl)c(C)n1CCc1ccc(Cl)cc1	0.1	-55.4	61.6*	6.5	-0.3
O=C(Nc1ccc(F)cc1)NC1CCN(Cc2ccccc2)CC1	0.0	5.7	59.6*	2.2	12.1
O=C(Cn1nnc(-c2ccc(Cl)cc2)n1)NC1CCN(Cc2ccccc2)CC1	-0.1	15.0	?	1.7	-2.9
CCOC(=O)[C@@H]1[C@H]2COc3ccc(Br)cc3[C@@H]2N2C(=O)N(c3ccc(C(F)(F)F)cc3)C(=O)[C@]12C	-0.2	-5.6	-7.7	33.9	-3.2
CCOC(=O)C1=C(N)Oc2ccc3ccccc3c2C1c1cccnc1 (configuration not stated)	0.0	-23.7	56.9*	1.7	4.1
COc1ccc(N2C3=C(CC4=C2CCCC4=O)C(=O)CCC3)cc1	-0.1	14.4	9.8	2.9	14.4
COc1ccccc1N1CC(C(=O)Nc2nnc(SCC(=O)N3CCOCC3)s2)CC1=O (configuration not stated)	-0.3	1.9	9.0	-0.1	-4.0
CCN(CC)S(=O)(=O)c1ccc(C)c(NC(=O)CN2CCN(C)CC2)c1	0.1	4.1	6.5	6.8	2.3
COc1ccc2c(c1)sc(=N)n2C	-0.1	-7.5	72.0*	17.6	5.8
CC(C)C[C@@H](COc1ccccc1)N1CCN(Cc2ccccc2)CCC1=O	-0.2	2.6	5.0	11.8	2.1
OCC1(Cc2cccc(C(F)(F)F)c2)CCN(Cc2cc3ccccc3o2)CC1	-0.2	-70.1	26.0	19.6	5.4
CC(=O)CC(c1ccccc1)S(=O)(=O)c1ccc([N+](=O)[O-])cc1 (configuration not stated)	-0.1	5.1	-11.2	29.9	-4.1
CCC(=O)NC(c1cccs1)c1ccc2cccnc2c1O (configuration not stated)	-0.1	-28.3	78.2*	?	4.1
Cc1cc(C)c(OCCN(C)Cc2ccccc2)c(Br)c1	-0.4	-5.8	57.3*	14.4	3.5
Cc1ccc(N(C(=O)CNC(=O)c2ccco2)C(C(=O)NC2CCCCC2)c2ccncc2)cc1F (configuration not stated)	-0.1	-1.0	7.9	3.6	-1.2
Cc1ccc(NC(=S)NCc2cccs2)cc1	-0.1	11.7	-27.7	-8.0	.
Cc1c(Cl)cccc1NC(=O)c1nc(C)n(-c2cc(OC(C)C)c(Cl)cc2Cl)n1	0.0	-9.1	56.1*	16.6	-3.1
